PGC1a acetyl inh: PGC1a acetylation modulation, inhibitor mode; inhibition, % at 15.6 µM; U2OS PGC1a acetylation, AlphaScreen anti-acetyl-lysine; with virally co-expressed GCN5 acetyltransferase; 350,000 tested, 0.17% active; AID 651687;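 active = every replicate shows inhibition of at least 40%; inconclusive = mean inhibition at least 40% but some replicate below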
PAX8 inh HTS: lowers PAX8-driven luciferase in RMG-I cells; 360,000 tested, 1.2% active; inhibition, % at 12.6 µM; RMG-I TPO-luciferase reporter, SteadyGlo, 24 h;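 active = mean replicate inhibition at least 60% with every replicate also reaching 60%; inconclusive = only one of the two criteria is met; inactive = mean below 60% and not all replicates reaching 60%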;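 note: luciferase light reporting Pax8 driven TPO promoter activity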
GSIS activator: GLuc luminescence reporter in INS-1E cells, primary screen for activators of glucose-dependent secretion of insulin; INS-1E GLuc reporter insulin secretion, 2-3 h; activation, % at 16.6 µM; 370,000 tested, 0.61% active;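 active = lowest replicate activation of at least 40%, so every replicate reaches that level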
XiGFP reactiv: X-chromosome reactivation activator | 360,000 tested, 0.055% active | AID 743238 | XiGFP mouse fibroblasts, % GFP-positive cells imaging, 3 d; cells co-treated with 5-aza-dC sensitizer; scaled so ellipticine positive control = 100% | activation, % at 7.58 µM;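 active = mean normalized replicate activation at least 10% and every replicate at or above 10%; inconclusive = only one of the two criteria met; inactive = mean below 10% and not all replicates reach 10%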
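System: 68-5-11 XiGFP fibroblast line | Buffer or medium: DMEM containing 5-aza-dC | Compound: Single point | Times: Compounds 3 days, fix/stain 15 min at room temperature | Benchmarks: Positive control ellipticine, 6 µM final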
MLL AF4-AF9 inh: MLL-AF4/AF9 protein interaction inhibition. P42568. AlphaScreen, biotin-AF4 peptide binding to FLAG-AF9. inhibition, % at 10 µM. 350,000 tested, 0.47% active;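 active = every replicate reaching a set inhibition limit, whatever the replicate mean, cut at about 25% in these data; inconclusive = mean inhibition reaches that limit but some replicates miss it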
Target sequence (P42568 whole entry, looked up): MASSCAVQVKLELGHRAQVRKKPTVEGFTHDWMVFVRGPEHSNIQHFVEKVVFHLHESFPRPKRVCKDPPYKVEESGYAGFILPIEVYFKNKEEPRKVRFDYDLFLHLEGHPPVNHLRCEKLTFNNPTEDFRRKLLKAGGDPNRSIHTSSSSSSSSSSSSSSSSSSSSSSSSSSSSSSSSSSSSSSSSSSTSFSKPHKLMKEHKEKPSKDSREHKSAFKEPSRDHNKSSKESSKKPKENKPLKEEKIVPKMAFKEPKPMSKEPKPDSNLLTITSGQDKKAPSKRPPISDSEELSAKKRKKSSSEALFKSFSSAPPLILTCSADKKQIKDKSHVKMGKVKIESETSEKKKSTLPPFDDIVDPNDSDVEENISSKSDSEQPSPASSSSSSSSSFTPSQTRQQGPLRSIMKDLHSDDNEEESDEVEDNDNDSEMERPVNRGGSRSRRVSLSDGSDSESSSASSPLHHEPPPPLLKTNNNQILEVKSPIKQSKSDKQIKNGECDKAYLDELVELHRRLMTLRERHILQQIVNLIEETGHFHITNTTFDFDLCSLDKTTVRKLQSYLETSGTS
EWS-Fli inh: EWS/Fli transcriptional activity inhibition; A673 NR0B1-luciferase reporter, viability-normalised; inhibition, % at 12.6 µM; 350,000 tested, 0.67% active; AID 651661;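 active = mean inhibition of at least 50% after viability correction, with every replicate also passing that limit; inconclusive = mean reaches 50% but only one of two replicates passes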;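 note: firefly luciferase signal divided by Alamar Blue viability fluorescence both relative to DMSO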
Of the large screens only hits and unclear results are named; the others gave an inactive call. An excerpt weighted towards active compounds, which were near 2.1% of everything screened.

C[C@@H]1CCCCO[C@H](CN(C)Cc2ccc(C(F)(F)F)cc2)[C@H](C)CN([C@H](C)CO)C(=O)c2cc(NC(=O)Nc3ccc4c(c3)OCO4)ccc2O1	PAX8 inh HTS 67
C[C@@H]1CCCCO[C@@H](CN(C)Cc2ccccc2)[C@H](C)CN([C@@H](C)CO)C(=O)c2cc(NC(=O)Nc3cccc4ccccc34)ccc2O1	none
CC1(C(=O)N2CCCCC2)CCN1C(=O)C1(c2ccccc2)CC1 (centres undefined)	GSIS activator 40 (no result: PGC1a acetyl inh)
COc1cc(NC(=O)c2cnc(N)s2)cc(C(=O)Nc2cccc(C(F)(F)F)c2)c1	none
O=C(O)C[C@H]1CC[C@H](NC(=O)c2ccncc2)[C@@H](CO)O1	none
O=C(Nc1ccccc1)N1N=C(c2ccc(F)cc2)CC1c1ccc(F)cc1 (centres undefined)	PAX8 inh HTS 82.0 (no result: PGC1a acetyl inh)
CS(=O)(=O)c1ccc(S(=O)CC(=O)OCc2ccccc2)c([N+](=O)[O-])c1 (centres undefined)	PAX8 inh HTS 107, GSIS activator 81, XiGFP reactiv inconclusive, EWS-Fli inh 64 (no result: PGC1a acetyl inh)
COc1ccc(-c2ccc(SCC(=O)Nc3cc(C)on3)nn2)cc1OC	GSIS activator 57 (no result: PAX8 inh HTS, XiGFP reactiv, MLL AF4-AF9 inh, EWS-Fli inh)
C[C@@H]1CCCCO[C@@H](CN(C)Cc2ccc(C(F)(F)F)cc2)[C@@H](C)CN([C@H](C)CO)C(=O)c2cc(NC(=O)Nc3ccc4c(c3)OCO4)ccc2O1	none
Cc1ccc(S(=O)(=O)NCC[C@H]2CC[C@@H](NC(=O)CC3CC3)[C@@H](CO)O2)cc1	none
CS(=O)(=O)Nc1cccc(-c2cc(NC=O)c3ncc(-c4ccc(F)cc4)n3c2)c1	PAX8 inh HTS 81
Cc1ccc(S(=O)(=O)Nc2ccc3c(c2)C(=O)N([C@@H](C)CO)C[C@@H](C)[C@@H](CN(C)S(=O)(=O)c2ccc(C)cc2)OCCCC[C@@H](C)O3)cc1	PAX8 inh HTS 66.5
CCOc1ccc2c(CC)cc(=O)oc2c1OCC	PAX8 inh HTS 101.9
COc1cc(C(=O)N/N=C(\c2ccccc2)c2ccccn2)cc(OC)c1OC	PAX8 inh HTS 72 (no result: PGC1a acetyl inh)
C[C@@H]1CCCCO[C@@H](CN(C)C(=O)Nc2cccc3ccccc23)[C@H](C)CN([C@@H](C)CO)C(=O)c2cc(NC(=O)Nc3cccc4ccccc34)ccc2O1	none (no result: PAX8 inh HTS)
CCC(C)(C)c1ccc(OCCCC[n+]2cccc(C)c2C)c(C(C)(C)CC)c1	PAX8 inh HTS 98, EWS-Fli inh inconclusive (no result: GSIS activator)
O=C(Cn1ccccc1=S)c1ccc(Cl)c(Cl)c1	none
CC(C)(C)OC(=O)NCCCC[C@H](NC(=O)c1nc[nH]c1C(=O)NC(c1ccccc1)c1ccccc1)C(=O)OC(C)(C)C	PAX8 inh HTS 80 (no result: PGC1a acetyl inh)
Cc1ccc(S(=O)(=O)Nc2ccc3c(c2)C(=O)N([C@H](C)CO)C[C@H](C)[C@H](CN(C)S(=O)(=O)c2ccc(C)cc2)OCCCC[C@H](C)O3)cc1	PAX8 inh HTS 63.1
COc1ccc(-c2nc(C3CCCCC3)c3cc(OC)ccc3n2)cc1	none
Cc1cccc(S(=O)(=O)N2CCCCN3[C@H](CO)[C@H](c4ccc(C#C[C@H](C)O)cc4)[C@H]3C2)c1	PAX8 inh HTS 86
CCCC#Cc1ccc([C@H]2[C@@H](CO)N(C(=O)NC(C)C)[C@@H]2CNC(C)=O)cc1	none (no result: PGC1a acetyl inh, PAX8 inh HTS, GSIS activator)
Cc1ccc(S(=O)(=O)N(C)C[C@H]2OCCCC[C@@H](C)Oc3ccc(NC(=O)Nc4ccc(F)cc4)cc3C(=O)N([C@@H](C)CO)C[C@@H]2C)cc1	none
COc1cccc(S(=O)(=O)N2CCCCN3[C@H](CO)[C@H](c4ccc(C#CC(C)C)cc4)[C@@H]3C2)c1	PAX8 inh HTS 71
CC(NC(=O)/C(C#N)=C/c1ccc([N+](=O)[O-])o1)c1ccccc1 (centres undefined)	XiGFP reactiv 43, EWS-Fli inh 69 (no result: PGC1a acetyl inh)
CN1CCN(c2ccc(-c3cc(NC=O)c4ncc(-c5ccc(F)cc5)n4c3)cc2)CC1	MLL AF4-AF9 inh 38 (no result: PGC1a acetyl inh)
O=C(/C=C/c1cccs1)Nc1nc(-c2ccccc2)cs1	none (no result: PAX8 inh HTS, GSIS activator, XiGFP reactiv, MLL AF4-AF9 inh, EWS-Fli inh)
C/C=C/c1ccc2c(c1)O[C@H](CN(C)C(=O)Nc1cc(F)ccc1F)[C@H](C)CN([C@H](C)CO)S2(=O)=O	none (no result: PAX8 inh HTS)
Cc1cccc(S(=O)(=O)N2CCCCN3[C@H](CO)[C@H](c4ccc(C#CC(C)C)cc4)[C@H]3C2)c1	PAX8 inh HTS 78
CCN1CCN(Cc2ccc(NC(=O)c3ccc(C)c(NC(=O)c4cc(-c5ccc(Br)cc5)n[nH]4)c3)cc2C(F)(F)F)CC1	EWS-Fli inh 54
CCc1nc2ccc(C(=O)NC3CCN(C)CC3)cn2c1N(C)CCC(C)C	none
COc1ccc(N2CCN(c3cc(C)c4cccc(C)c4n3)CC2)cc1	none
O=C(C[C@H]1C=C[C@H](NC(=O)c2ccc(F)cc2)[C@@H](CO)O1)NCCc1ccccc1	none
O=C(COC(=O)c1ccc([N+](=O)[O-])o1)NC1CCCC1	none
CC1Sc2n(c3ccccc3[n+]2C)N=C1c1ccccc1 (centres undefined)	PAX8 inh HTS 68 (no result: PGC1a acetyl inh, MLL AF4-AF9 inh, EWS-Fli inh)
O=C(C[C@H]1CC[C@@H](NS(=O)(=O)c2ccccc2)[C@H](CO)O1)NCCN1CCCCC1	none
C[C@H]1CN([C@@H](C)CO)C(=O)c2cccc(NC(=O)Nc3ccc(F)cc3)c2O[C@H]1CN(C)C	none
CC(=O)Nc1ccc(S(=O)(=O)NC2=C(N3CCN(c4ccc(F)cc4)CC3)C(=O)c3ccccc3C2=O)cc1	MLL AF4-AF9 inh 45 (no result: PGC1a acetyl inh)
Cc1ccc2nc(-c3ccc(NC(=O)CCS(=O)(=O)c4ccccc4)cc3)sc2c1	EWS-Fli inh 70 (no result: PGC1a acetyl inh)
CC(C)CC#Cc1ccc2c(c1)O[C@H](CN(C)Cc1ccccc1)[C@H](C)CN([C@@H](C)CO)S2(=O)=O	PGC1a acetyl inh 48 (no result: PAX8 inh HTS, MLL AF4-AF9 inh)
Cn1cc(C=C2C(=O)OC3(CCCCC3)OC2=O)c2ccccc21	MLL AF4-AF9 inh 25.7 (no result: GSIS activator)
C[C@@H]1CN([C@@H](C)CO)C(=O)c2cc(NC(=O)Nc3cccc4ccccc34)ccc2O[C@@H]1CN(C)Cc1ccc2c(c1)OCO2	PAX8 inh HTS 76
O=C(CC1CC1)N[C@@H]1CC[C@@H](CCNS(=O)(=O)c2ccc(Cl)cc2)O[C@@H]1CO	PGC1a acetyl inh 56
COc1ccc2c3c([nH]c2c1)[C@H](CO)N(C(=O)C1CCC1)CC31CCN(C(=O)c2ccccn2)CC1	none
C[C@@H]1CN([C@@H](C)CO)C(=O)c2cc(NC(=O)C3CCCCC3)ccc2O[C@@H](C)CCCCO[C@@H]1CN(C)C(=O)c1ccccc1	none
CN1c2ccc(-c3cccc(F)c3)cc2[C@H]2[C@H](CCN2C(=O)c2ccc3c(c2)OCO3)[C@@H]1CO	none (no result: MLL AF4-AF9 inh)
COc1cc(-c2cnc3c(NC=O)cc(-c4ccc(N5CCN(C)CC5)cc4)cn23)cc(OC)c1OC	none
C[C@H](O)C#Cc1ccc([C@@H]2[C@@H](CO)N3CCCCN(S(=O)(=O)c4ccccc4)C[C@H]23)cc1	PAX8 inh HTS 76
C[C@@H]1CN([C@H](C)CO)C(=O)c2cc(N(C)C)ccc2O[C@@H](C)CCCCO[C@H]1CN(C)C(=O)Nc1cccc2ccccc12	none (no result: GSIS activator, XiGFP reactiv)
O=C1[C@H](Cc2ccccc2)NCCCC[C@@H](c2ccc(Cl)cc2)N1Cc1ccccc1	none (no result: PGC1a acetyl inh)
Cc1ccc(S(=O)(=O)N(C)C[C@H]2OCCCC[C@H](C)Oc3ccc(NS(=O)(=O)c4cccs4)cc3C(=O)N([C@H](C)CO)C[C@@H]2C)cc1	PAX8 inh HTS 72.1
O=C(c1ccncc1)N1N=C(C2CCCCC2)CC1(O)C(F)(F)F (centres undefined)	none
COc1ccc(-c2noc(CCC(=O)Nc3cccnc3)n2)cc1	none (no result: PGC1a acetyl inh)
CC(C)(C)OC(=O)NCCCC[C@H](NC(=O)c1nc[nH]c1C(=O)N[C@@H](CCCCNC(=O)OC(C)(C)C)C(=O)OC(C)(C)C)C(=O)OC(C)(C)C	PAX8 inh HTS 76 (no result: GSIS activator)

Assay outcomes deposited in PubChem by Broad Institute.
